STEP inh – inhibitors of human striatal-enriched phosphatase STEP; P54829; recombinant STEP, OMFP fluorogenic substrate, fluorescence; inhibition, % at 20 µM; 360,000 tested, 0.25% active; AID 588621;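 active = inhibition at 20 µM, scaled per plate between control wells, above about 37%, limit read from the data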;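 note: 0% = DMSO with enzyme and substrate and 100% = substrate only without enzyme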
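Measure: Control-normalized % inhibition with plate pattern correction | Test system: STEP phosphatase, cell-free reaction | Medium: pH 6.0 Bis-Tris with DTT and Tween 20 | Technique: Fluorescence, 480/540 nm | Times: Reaction 20 min, ambient temperature | Doses: Single compound dose of 20 µM, 1% DMSO final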
LMPTP inh – blocks human LMPTP phosphatase. P24666. recombinant LMPTP-A, OMFP fluorogenic substrate, fluorescence intensity. inhibition, % at 20 µM. 360,000 tested, 0.22% active;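 active = compounds that cut the enzyme signal by at least half of the control window in the single-dose screen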;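 note: plate controls were DMSO wells with enzyme plus substrate for no effect and substrate without enzyme for full effect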
Target sequence (P24666 whole entry, looked up): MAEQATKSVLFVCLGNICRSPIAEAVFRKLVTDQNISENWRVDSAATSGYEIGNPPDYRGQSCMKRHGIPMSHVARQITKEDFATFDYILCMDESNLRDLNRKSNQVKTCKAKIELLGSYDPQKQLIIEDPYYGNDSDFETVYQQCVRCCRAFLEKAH
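Assay system: LMPTP-A, protein tyrosine phosphatase of low molecular weight / Medium: pH 6.0 Bis-Tris buffer with DTT and Triton X-100 / Schedule: 50 min enzyme reaction at room temperature, protected from light / Measured by: endpoint fluorescence intensity from OMFP dephosphorylation / Read-out basis: % inhibition relative to no-enzyme and uninhibited control wells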
Scp1 inh – inhibitors of human Scp-1 phosphatase | Q9GZU7 | Recombinant Scp1, phosphopeptide, malachite green phosphate absorbance | inhibition, % at 20 µM | 340,000 tested, 0.88% active;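 active = inhibition above about 50% at 20 µM, limit read from the data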;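 note: plate controls were DMSO wells with enzyme for no effect and wells lacking enzyme for full effect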
Target sequence (Q9GZU7 76-261 limits assumed): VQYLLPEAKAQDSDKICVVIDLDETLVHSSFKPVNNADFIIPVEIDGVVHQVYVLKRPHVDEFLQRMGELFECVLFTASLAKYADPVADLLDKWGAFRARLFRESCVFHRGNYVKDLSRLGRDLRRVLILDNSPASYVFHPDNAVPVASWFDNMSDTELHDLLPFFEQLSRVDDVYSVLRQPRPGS
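assay system = SCP-1 phosphatase catalytic domain, residues 76-261 | buffer or medium = 50 mM Tris acetate pH 5.5, 0.005% Tween-20, 10 mM MgCl2 | incubation = enzyme reaction 45 min at room temperature, colour 5 min, stabilisation 30 min | signal = Phosphate-binding colour reagent, absorbance read at 630 nm | measure = % inhibition at 20 µM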
SUMO1-SIM PPI – SUMO1-SIM interaction modulation. P63165. SUMO1 binding to a labelled peptide, TR-FRET, 1 h. inhibition, % at 20 µM. 360,000 tested, 0.33% active; in the data active = inhibition above about 37%
Target sequence (P63165 whole entry, looked up): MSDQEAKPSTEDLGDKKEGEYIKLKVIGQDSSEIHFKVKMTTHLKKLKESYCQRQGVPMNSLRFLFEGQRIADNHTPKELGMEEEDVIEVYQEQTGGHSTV
DNMT1 block – blocks human DNA methyltransferase DNMT1; P26358; DNMT1 molecular beacon, Hinp1I cleavage, fluorescence; inhibition (reported as % activation of signal), % at 10 µM; 360,000 tested, 0.83% active; AID 588458; in the data active = inhibition above about 50%
Beacon interf DR – shows spectral interference in the DNMT1 beacon assay | shares compounds with DNMT1 block | molecular beacon fluorescence, spectral interference counter-screen | IC50, µM | 200 tested, under 10 active | AID 602382; call rule not given here
DNMT1 confirm – DNMT1 inhibition confirmation, single concentration. shares compounds with DNMT1 block. DNMT1 molecular beacon HinP1I cleavage, fluorescence. inhibition, % at 10 µM. 2,300 tested, 8% active. AID 602385;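 active = average inhibition of at least 30% in the single-concentration confirmation test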
DNMT1 interf – shows spectral interference in the DNMT1 beacon assay; shares compounds with DNMT1 block; 2,300 tested, 1% active; DNMT1 molecular beacon spectral interference counterscreen, fluorescence 485/520; activation (fluorescence interference), % at 10 µM;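 active = activation of at least 30% at 10 µM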;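 note: DNMT1 catalytic domain with a HinP1I cleavage step and a FAM/dabcyl DNA beacon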
* hit, by the source's call; . = no result shown. This is a sample that favours compounds with a hit; in the whole collection about 1.8% have one here.

SMILES | STEP inh | LMPTP inh | Scp1 inh | SUMO1-SIM PPI | DNMT1 block | DNMT1 confirm | DNMT1 interf | others
CCN(CC)c1nc(N)c2c(N)nc(OC)cc2c1C#N | 8.3 | 20.8 | -4.4 | 52.3* | 81.4* | 1.5 | 1.7
O=c1nc(Nc2ccccc2)sc2ccc([N+](=O)[O-])cc12 | 6.2 | 25.8 | 43.3 | -10.4 | 56.6* | 0.9 | -2.7
COc1ccc2cc(/C=N/NC(=O)CSCc3ccc([N+](=O)[O-])cc3)c(Cl)nc2c1 | -2.4 | 0.8 | -7.7 | 3.7 | 64.5* | 6.0 | 1.0
Cc1cc(=O)oc2cc(OCc3ccc(C(=O)OCC(=O)N(C)C4CCS(=O)(=O)C4)cc3)ccc12 (configuration not stated) | -3.6 | 0.4 | -10.6 | 1.9 | 0.5 | . | .
O=C1CN(c2nc(-c3ccccc3)c3ccccc3n2)c2ccccc2N1 | -2.0 | 0.2 | 2.4 | 7.8 | 60.6* | 1.7 | 6.5
O=C(COC(=O)/C=C/c1cccc(Cl)c1)Nc1ccc2[nH]c(=O)[nH]c2c1 | -1.3 | 0.2 | -0.8 | 3.2 | 15.9 | . | .
CCNC(=O)C1(C)CCN(Cc2ccc(OC(F)(F)F)cc2)C1 (configuration not stated) | -3.2 | -1.2 | . | -4.8 | -7.8 | . | .
CC(C)(C)OC(=O)NCCCCCNC(=O)c1[nH]cnc1C(=O)NC1CCN(C(=O)OC(C)(C)C)CC1 | -1.0 | 2.5 | -0.2 | -3.5 | 75.7* | 8.4 | 6.7
Cc1ccc(OCC(=O)Nc2nnc(S(=O)(=O)N3CCC(C)CC3)s2)cc1 | 2.0 | 6.7 | 3.1 | 2.6 | 57.8* | -0.7 | -2.9
Cc1ccc2nc(/C(C#N)=C\c3ccc(Oc4ccc([N+](=O)[O-])cn4)cc3)[nH]c2c1 | 0.8 | 0.2 | 10.6 | -12.7 | 53.8* | 6.2 | 2.6
Cc1ccc2cc3c(N)c4c(C)ccc(C)c4nc3nc2c1 | -7.0 | 5.2 | -6.7 | -13.0 | 72.2* | 25.0 | -8.3 | Beacon interf DR=>99
CCc1nc2ccc(C(=O)NCCc3ccco3)cc2nc1CC | 2.2 | 0.4 | -7.4 | -7.1 | 1.2 | . | .
Oc1ccc(N=Cc2ccc(-c3cccs3)s2)cc1 | 20.2 | 32.9 | -6.5 | 68.1* | 76.8* | 4.5 | 0.3
CC1(c2ccc3c(c2)OCCCO3)NC(=O)N(CC(=O)Nc2cccc(C#N)c2)C1=O (configuration not stated) | -2.7 | 0.1 | -6.8 | 3.9 | -3.9 | . | .
COCCCNC(=O)/C(C#N)=C1\N=C(NC(=O)c2cccs2)c2ccccc21 | 0.7 | 2.6 | -3.3 | -44.5 | -1.0 | . | .
Cc1ccc(NC(=O)CCC(=O)OCC(=O)c2ccc(-c3ccccc3)cc2)cc1 | 0.5 | 1.5 | -4.1 | 3.1 | 51.2* | 4.7 | 0.3
Cn1ccc2c(N3c4ccccc4CCc4ccccc43)cc3c(c21)C1CCC3O1 (configuration not stated) | 5.5 | 4.9 | . | -6.5 | 50.2* | 1.1 | 1.9
COc1cccc(NC(=O)CSc2nnc(Cc3cccn3C)n2-c2ccc(F)cc2)c1 | -0.9 | 0.4 | -0.4 | -8.6 | 75.5* | 3.0 | 4.7
O=C(Cc1ccc(Cl)cc1)Nc1ccc(NC(=O)c2ccccc2)cc1 | 0.9 | 16.2 | 2.7 | 1.3 | 55.8* | 2.7 | 5.8
O=c1c(Cl)c(N/N=C/c2ccc(Cl)cc2)cnn1-c1ccccc1 | 3.1 | 54.2* | 19.5 | -1.0 | 80.0* | 5.0 | 2.5
COC(=O)c1sccc1NC(=O)Nc1ccc(C(C)=O)cc1 | -0.6 | 1.0 | -8.3 | 3.4 | -3.0 | . | .
CN(C=[N+](C)C)c1cccc2c1C(=O)c1ccccc1C2=O | -3.7 | -0.6 | 1.6 | -18.5 | 61.6* | 4.9 | 5.8
OC(Cc1cccc(Br)c1)c1ncc(-c2ccccc2C(F)(F)F)[nH]1 (configuration not stated) | -1.7 | 1.5 | . | 0.4 | 2.1 | . | .
CCOc1ccccc1N1Cc2cc(C)c(C)cc2C1 | -0.1 | 2.5 | -3.9 | -1.4 | 53.6* | 0.4 | 0.9
O=C1c2sccc2-c2cccc3cccc1c23 | -0.1 | 1.5 | . | -24.6 | 66.4* | 64.5* | 3.0 | Beacon interf DR=>99
SMILES | STEP inh | LMPTP inh | Scp1 inh | SUMO1-SIM PPI | DNMT1 block | DNMT1 confirm | DNMT1 interf | others
Cc1cc(O)cc2c1C(=O)/C(=C/c1ccco1)O2 | 2.0 | 0.1 | -17.9 | -8.4 | 64.8* | 6.2 | 5.8
CC(C)c1ccc(OCC(=O)N2CCc3ccccc3C2)cc1 | 1.9 | 2.9 | 0.3 | -1.2 | 3.2 | . | .
Cc1cccc(OCC(=O)Nc2ccc(N3CCCC3)cc2)c1C | 2.7 | 3.3 | -6.6 | -26.1 | 58.9* | 20.7 | -5.1 | Beacon interf DR=>99
O=C(COC(=O)c1c2c(nc3ccccc13)/C(=C/c1cccc([N+](=O)[O-])c1)CCC2)NC1CCS(=O)(=O)C1 (configuration not stated) | -0.1 | 0.4 | 1.6 | -13.8 | -16.3 | . | .
C=CCN=c1scc(-c2ccco2)n1/N=C/c1ccc(O)c(O)c1O | 3.4 | 20.6 | 9.0 | -5.5 | -15.1 | . | .
COCCN1C[C@@H](CO)O[C@@H](n2cnc3c(NCc4ccc(F)cc4)ncnc32)C1 | 0.4 | -1.5 | . | -2.9 | 5.5 | . | .
O=C(O)C(c1ccccc1)N1C(=O)/C(=C\c2ccc(-c3ccc(Br)cc3)o2)SC1=S (configuration not stated) | 10.6 | 64.7* | 19.8 | 90.8* | 92.7* | 93.0* | -1.6 | Beacon interf DR=47.4*
CC1(C)C[C@H](O)[C@]2(CO)CC[C@]3(C)C(=CCC4[C@@]5(C)CC[C@H](O)C(C)(C)C5CC[C@]43C)[C@@H]2C1 (some centres not stated) | 0.6 | 0.3 | -1.3 | 0.9 | -20.1 | . | .
Cc1ccc(NC(=O)CSc2ccccc2NC(=O)c2ccccc2)cc1Cl | -0.6 | 2.0 | -6.8 | -0.3 | 21.4 | . | .
O=C(NCC1CCCO1)c1cc(-c2ccco2)nc2ccccc12 (configuration not stated) | 4.5 | 4.1 | 44.3 | -0.5 | 83.8* | 18.9 | 1.7
OC(c1cccc(Cl)c1)c1ncc(-c2ccc(C(F)(F)F)cc2)[nH]1 (configuration not stated) | -1.7 | 2.4 | . | 1.6 | 6.6 | . | .
COC(=O)C1=COC(OC2OC(CO)C(O)C(O)C2O)C2C(C)CC(=O)C12 (configuration not stated) | 18.1 | 8.0 | . | 1.8 | 73.6* | 1.7 | 1.6
CC(O)Cn1c(N2CCCC2)nc2c1c(=O)n(C)c(=O)n2C (configuration not stated) | 1.2 | -0.4 | -1.9 | 0.4 | -5.6 | . | .
COc1ccc(-c2cnc3c(NC(C)=O)cc(-c4cccc(C(=O)N(C)C)c4)cn23)cc1OC | 1.7 | 0.3 | . | -10.7 | -5.8 | . | .
CC1CCCCC1NC(=O)COC(=O)c1c2c(nc3ccccc13)/C(=C/c1ccco1)CC2 (configuration not stated) | 5.2 | 38.5 | 67.9* | 27.6 | 94.6* | 3.5 | -6.8
Cc1c(Cl)cccc1NC(=O)CCC(=O)N/N=C/c1ccc[nH]1 | -1.6 | -1.8 | -8.3 | 2.2 | -25.2 | . | .
CC1(C)Oc2ccc3ccc(=O)oc3c2/C(=C/NNC(N)=S)C1=O | 0.7 | -0.7 | -4.4 | -13.6 | -3.9 | . | .

High-throughput results (PubChem)
